High-throughput results from PubChem.
PAD4 inh: PAD4 (human) enzyme inhibition; Q9UM07; recombinant PAD4, RCA probe fluorescence polarization; inhibition, % at 6.36 µM; hit rate 0.41% among 330,000;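 active = percent inhibition above a cutoff equal to the mean of all tested compounds plus 3 SD, cut at about 15% in these data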;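 note: 0% = PAD4 with RCA probe and DMSO and 100% = probe without PAD4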
Target sequence (Q9UM07 whole entry, looked up): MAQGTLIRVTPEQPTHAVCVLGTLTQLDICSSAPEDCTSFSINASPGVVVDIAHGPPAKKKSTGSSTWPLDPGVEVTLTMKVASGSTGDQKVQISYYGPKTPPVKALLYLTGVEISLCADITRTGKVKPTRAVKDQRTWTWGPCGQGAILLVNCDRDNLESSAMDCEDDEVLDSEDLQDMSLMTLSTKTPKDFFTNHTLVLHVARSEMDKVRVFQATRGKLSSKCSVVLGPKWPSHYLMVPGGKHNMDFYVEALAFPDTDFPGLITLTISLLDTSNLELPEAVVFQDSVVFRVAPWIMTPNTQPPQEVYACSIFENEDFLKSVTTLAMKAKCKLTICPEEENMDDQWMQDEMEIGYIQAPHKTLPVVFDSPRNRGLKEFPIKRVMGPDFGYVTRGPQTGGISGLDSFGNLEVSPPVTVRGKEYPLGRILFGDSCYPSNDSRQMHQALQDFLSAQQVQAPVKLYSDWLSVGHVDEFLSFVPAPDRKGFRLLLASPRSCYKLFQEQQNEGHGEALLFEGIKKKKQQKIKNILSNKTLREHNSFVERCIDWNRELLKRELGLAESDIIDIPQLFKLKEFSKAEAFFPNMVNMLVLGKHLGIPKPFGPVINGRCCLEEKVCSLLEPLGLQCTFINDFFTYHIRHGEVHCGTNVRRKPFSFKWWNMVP
PRMT1 FP inh: PRMT1 (human) inhibition, primary screen. recombinant PRMT1, activity-based probe fluorescence polarization. Q99873. hit rate 1.3% among 370,000. AID 652257. inhibition, % at 2.79 µM;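 active = inhibition above about 21% made by adding two undisclosed values, limit read from the data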
SIAE primary: blocks human sialic acid acetylesterase; Q9HAT2; SIAE FP-Rh probe binding, fluorescence polarization; inhibition, % at 9.66 µM; hit rate 0.69% among 370,000;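 active = inhibition above a cutoff: mean of compounds within the control limits plus 3 SD of those, cut at about 17% in these data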;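 note: 0% = plate median of compound wells and 100% = probe without SIAE protein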
GSTO1 counter: GSTO1 inhibition, counter-screen for RBBP9 inhibitors | hit rate 1.1% among 300,000 | inhibition, % at 5.96 µM | recombinant GSTO1, activity-based probe fluorescence polarization;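 active = inhibition above the campaign mean inhibition plus 3 SD, cut at about 35% in these data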;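 note: 0% = GSTO1-1 with DMSO and 100% = wells lacking GSTO1-1 enzyme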
RBBP9 inh: inhibitors of human serine hydrolase RBBP9; O75884; hit rate 0.2% among 220,000; inhibition, % at 7.94 µM; recombinant RBBP9, FP-Rh probe fluorescence polarization; AID 1515;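 active = inhibition above the campaign mean of all tested compounds plus 3 SD, cut at about 14% in these data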;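 note: plate controls were DMSO wells with RBBP9 for no effect and wells lacking RBBP9 protein for full effect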
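Material: RBBP9 protein. Amount: RBBP9 at 2.5 µM in dispensed solution, before mixing. Schedule: 30 min then 45 min, 25 °C. Medium: Tris buffer pH 8.0, NaCl, Pluronic. Measured by: fluorescence polarization. Measure: percent inhibition from mP, scaled between DMSO and no-protein wells. Replication: one well per compound.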
GSTO1 inh conf: confirmation of human GSTO1 inhibitors; shares compounds with GSTO1 counter; recombinant GSTO1, probe fluorescence polarization; inhibition, % at 5.96 µM; hit rate 54% among 2,400; AID 2176;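 active = inhibition above the primary screen's cutoff, its mean inhibition plus 3 SD, cut at about 35% in these data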;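 note: loss of polarization as inhibitors block binding of rhodamine sulfonate ester activity probe; 0% = GSTO1 with DMSO and 100% = wells lacking GSTO1 enzyme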
GSTO1 recomb ABPP: blocks recombinant human glutathione S-transferase omega 1; shares compounds with GSTO1 counter; recombinant GSTO1, gel ABPP SE-Rh probe fluorescence; inhibition, % at 1 µM; hit rate 30% among 130; AID 463110;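 active = inhibition of the enzyme GSTO1 above about 75%, limit read from the data; inactive = inhibition below that limit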
The depositor's hits bear a star; · = not tested or not shown. Hits are enriched below; roughly 2.7% of the tested compounds scored in any of these assays.

SMILES	PAD4 inh	PRMT1 FP inh	SIAE primary	GSTO1 counter	RBBP9 inh	GSTO1 inh conf	others
CC(=O)NC1=C(N(C)C2CCS(=O)(=O)C2)C(=O)c2ccccc2C1=O (centres undefined)	-10	3	-2	38*	0	4
S=c1[nH]nc(-c2c[nH]c3ccccc23)o1	8	9	3	-2	·	·
COc1ccc(C(=O)CSc2nnc(Cc3ccccc3)o2)cc1	0	-2	1	38*	-6	28
COc1ccc(C2(C)NC(=O)N(CC(=O)NCCC3=CCCCC3)C2=O)cc1OC (centres undefined)	-4	-2	-5	39*	-6	22
CCOC(=O)c1sc(NC(=O)C2=COCCO2)c(C#N)c1C	-1	12	-8	-6	·	·
COc1ccc(/C=N/Nc2ncnc3c2[nH]c2ccccc23)c(OC)c1OC	-4	-1	11	8	-7	·
Cc1nn(-c2ccccc2)c2nc(N)c(C(N)=O)cc12	0	-3	9	-1	·	·
O=C(Nc1ccccc1)OCCN1CCCC12CCC(c1ccccc1)CC2 (centres undefined)	·	4	-6	·	·	·
CCN1CCN(C2=C(NS(=O)(=O)c3ccc(NC(C)=O)cc3)C(=O)c3ccccc3C2=O)CC1	-6	8	-1	50*	·	15
CNC(=S)N/N=C1\C(=O)c2cccc3cccc1c23	-2	-1	0	-1	-3	·
CCOC(=O)C1CCN(C(=O)c2c(C)oc3c2C(=O)c2ccccc2C3=O)CC1	3	16	5	44*	-4	48*
O=C(Cc1ccsc1)NNC(=O)c1ccccc1O	8	1	10	38*	·	6
CCCC(=O)N1CCN(c2ccc([N+](=O)[O-])cc2Cl)CC1	-1	-1	5	4	5	·
COc1ccc(CCC(=O)Nc2ccc(N3CCOCC3)cc2)cc1	0	0	0	8	-2	·
COc1cc(-c2nnc(SCC(=O)c3ccc(C)cc3)o2)cc(OC)c1OC	2	1	-5	38*	-1	27
CCCCn1c(CNC(=O)CCC)nc2ccccc21	1	-10	2	0	-1	·
CCS(=O)(=O)NCc1ccc2[nH]c3c(c2c1)CCCC3	-15	·	·	46*	-7	60*
COC(=O)c1ccccc1NC(=O)CN1CCC(n2nnc3cc(C(F)(F)F)ccc32)CC1	-1	1	0	-8	-2	·
O=C(NCc1ccccc1Cl)c1ccc2sc([C@H]3C[C@H](O)[C@@H](CO)O3)nc2c1	·	3	-2	·	·	·
Cc1ccccc1Nc1nc(NCc2ccco2)c2ccccc2n1	-5	1	-1	24	-1	·
COc1ccc(C(C(=O)NC2CCCCC2)N(C(=O)CCl)c2ccc(C)cc2)cc1 (centres undefined)	3	-7	3	89*	-10	95*	GSTO1 recomb ABPP=88*
O=C(NCc1ccccc1)c1ccc2nc(-c3ccco3)c(-c3ccco3)nc2c1	-13	44*	34*	67*	4	24
COc1ccc(/C=N\NC(=O)c2nn(C)cc2Cl)cc1CN1CCOCC1	4	-2	-1	-2	-8	·
O=c1cc(C(Cl)(Cl)Cl)oc2c1ccc1ccccc12	1	-1	5	47*	-1	80*
O=C(Nc1ccccc1F)c1ccc([N+](=O)[O-])s1	1	0	5	44*	-3	12
SMILES	PAD4 inh	PRMT1 FP inh	SIAE primary	GSTO1 counter	RBBP9 inh	GSTO1 inh conf	others
COc1ccccc1NC(=O)CSc1nccc(=O)[nH]1	-15	·	·	10	-3	·
Cc1ccc(C(=O)NCC(=O)OCN2C(=O)c3ccccc3C2=O)cc1C	0	-1	-10	·	·	·
O=C1C(NS(=O)(=O)c2ccc(Br)cc2)=C(N2CCCCC2)C(=O)c2ccccc21	-15	3	6	42*	·	12
CCOc1ccc(C(c2c(C)[nH][nH]c2=O)c2c(C)[nH][nH]c2=O)cc1OC	7	0	1	42*	-3	1
S=c1[nH]c2ccccc2n2c(=S)[nH]nc12	2	9	14	59*	·	39*
CC(C)C1Cc2c(C#N)c(N)n(C)c(=S)c2CO1 (centres undefined)	-1	2	2	-1	5	·
COc1cccc(C2(O)C(=O)Nc3ccccc32)c1 (centres undefined)	-1	-2	-8	4	·	·
CCOC(=O)C1CCCN(C(=O)c2ccc([N+](=O)[O-])cc2)C1 (centres undefined)	9	-5	2	1	-6	·
CC1(OC(=O)c2cccs2)C(=O)C=C2C=C3CCCN3C=C2C1=O (centres undefined)	15*	·	·	60*	·	62*
O=C1NC(c2cccc([N+](=O)[O-])c2)=CCN1c1ccccc1O	2	2	-1	3	-2	·
Cc1ccc(S(=O)(=O)N(CC2CO2)c2cccc([N+](=O)[O-])c2)cc1 (centres undefined)	-2	-1	-5	97*	·	97*	GSTO1 recomb ABPP=59
CC(Oc1ccccc1)C(=O)N=Nc1c(O)[nH]c2ccc([N+](=O)[O-])cc12 (centres undefined)	-13	3	-2	61*	-9	74*
COC(=O)CCCC1=CC2=C(c3ccccc3)C(=O)C(C)(OC(=O)C3CCCC3)C(=O)C2=CN1Cc1ccc(OC)cc1 (centres undefined)	-3	-2	6	41*	·	10
CCCCCCC(=O)N=Nc1c(O)[nH]c2ccc([N+](=O)[O-])cc12	-2	-3	4	4	-4	·
Cc1ccc(NC2=NCCC2)cc1Cl	0	-4	8	0	-9	·
COC(CN(C(=O)CCl)C(C(=O)NC1CCCCC1)c1ccc(C)cc1)OC (centres undefined)	2	2	-14	93*	-16	91*	GSTO1 recomb ABPP=61
COc1cc(OC)cc(C(=O)NCC(=O)OCC(=O)N2c3ccccc3NC(=O)C2(C)C)c1	-1	-3	-18	11	-9	·
Cc1cc(C(=O)NC(C)C2CCCO2)c(C)o1 (centres undefined)	-1	-5	-6	42*	·	5
O=C(NC1CCCCC1)C(c1cccnc1)N(C(=O)CCl)c1ccccc1Cl (centres undefined)	-2	0	-5	88*	-14	83*	GSTO1 recomb ABPP=40
COc1cc(/C=C/c2[nH]c(=O)[nH]c(=O)c2[N+](=O)[O-])cc([N+](=O)[O-])c1O	0	0	-22	53*	·	68*
O=C(NNc1cc(Cl)cc(Cl)c1)C1CCC1	4	-3	-3	-1	-6	·
CN1CCC23c4ccccc4NC1C21CCN(C)C3Nc2ccccc21	1	1	8	4	·	·
